Experimental data as given in article PMC7127420 (European Journal of Medicinal Chemistry, 2008).
Read-outs that look alike come from different tables or passages of the source. Each block holds one compound with its values, some of them ahead of it.

What was measured:
recombinant HIV-2 RT = recombinant HIV-2 RT (Human immunodeficiency virus type 2 subtype A, UniProt P04584); test: Anti-reverse transcriptase assay, HIV-2 RT; format: biochemical, HIV-2(ROD)
Method in brief: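 Recombinant RT derived from HIV-2(ROD). Substrate was [8-3H]dGTP (2.5 μM) on poly(C).oligo(dG)12–18 (0.1 mM), with inhibitor at various concentrations. Incubated 37 °C for 30 min, then stopped with yeast RNA and trichloroacetic acid in Na4P2O7 and held on ice 30 min. Acid-insoluble radioactivity was counted; IC50 was the concentration giving 50% inhibition of RT activity.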

HIV-1(IIIB) [1] = test: Inhibition of HIV-1; format: cell-based, Human immunodeficiency virus type 1; conditions: relative to 8
HIV-1(IIIB) [2] = conditions: ref [1], cited from earlier work; for EC50: read-out: EC50 HIV-1(IIIB), CEM cells
[3] = system: human T-lymphocyte (CEM) cells; test: Cytostatic activity in mock-infected CEM cells; format: cell-based; conditions: concentration required to reduce mock-infected CEM cell viability by 50%
Method in brief: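 Mock-infected CEM cell cultures were run alongside the HIV-infected CEM cultures. CC50 was the compound concentration inhibiting CEM cell proliferation by 50%.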

HIV-2(ROD) = conditions: read-out: EC50 HIV-2(ROD); CEM cells; racemic mixture; ref [1]; cited from earlier work
[4] = system: human T-lymphocyte (CEM) cells; conditions: mock-infected CEM cells; racemic mixture; ref [1]; cited from earlier work

Chain of recombinant HIV-2 RT (P04584 613-1171 limits assumed): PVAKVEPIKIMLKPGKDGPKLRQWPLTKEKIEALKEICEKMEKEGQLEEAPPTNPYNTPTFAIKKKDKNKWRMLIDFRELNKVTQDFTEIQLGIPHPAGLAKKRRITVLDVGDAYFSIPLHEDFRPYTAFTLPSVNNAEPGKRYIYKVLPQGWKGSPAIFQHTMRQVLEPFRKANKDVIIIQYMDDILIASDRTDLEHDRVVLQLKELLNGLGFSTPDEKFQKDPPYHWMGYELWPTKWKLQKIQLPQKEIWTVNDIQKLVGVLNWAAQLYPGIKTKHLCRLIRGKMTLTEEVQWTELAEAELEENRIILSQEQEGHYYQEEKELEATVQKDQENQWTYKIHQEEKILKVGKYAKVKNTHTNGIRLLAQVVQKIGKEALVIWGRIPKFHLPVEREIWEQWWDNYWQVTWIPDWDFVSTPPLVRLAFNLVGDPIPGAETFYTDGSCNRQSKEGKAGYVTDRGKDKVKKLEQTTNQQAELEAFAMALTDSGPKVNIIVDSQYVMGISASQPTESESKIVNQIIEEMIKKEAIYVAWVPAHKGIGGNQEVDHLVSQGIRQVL
Chain of recombinant HIV-2 RT (P04584 613-1051 partner limits assumed): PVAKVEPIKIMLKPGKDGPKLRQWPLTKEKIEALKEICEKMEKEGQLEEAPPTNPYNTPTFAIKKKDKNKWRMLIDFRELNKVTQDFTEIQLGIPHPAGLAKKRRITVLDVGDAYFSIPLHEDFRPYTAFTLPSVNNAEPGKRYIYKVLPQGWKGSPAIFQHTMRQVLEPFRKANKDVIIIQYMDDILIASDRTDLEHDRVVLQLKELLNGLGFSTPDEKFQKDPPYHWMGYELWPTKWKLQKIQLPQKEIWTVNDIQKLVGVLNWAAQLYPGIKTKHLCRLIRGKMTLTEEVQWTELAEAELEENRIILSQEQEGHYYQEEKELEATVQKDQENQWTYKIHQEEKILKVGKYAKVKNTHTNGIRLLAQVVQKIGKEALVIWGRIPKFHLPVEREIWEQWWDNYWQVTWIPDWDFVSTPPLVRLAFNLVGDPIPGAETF

Compound: Cc1ccnc(N2C(=O)CSC2C23CC4CC(CC(C4)C2)C3)n1 (stereo not shown) [Compound 10, 2-Adamantan-1-yl-3-(4-methylpyrimidin-2-yl)-thiazolidin-4-one]
- fold reduction in antiviral potency (anti-HIV-1) (HIV-1(IIIB) [1]): 6 fold

Compound: Cc1cc(C)nc(N2C(=O)CSC2CC23CC4CC(CC(C4)C2)C3)n1 (stereo not shown) [Compound 12, 2-Adamantan-1-ylmethyl-3-(2,6-methylpyrimidin-2-yl)-thiazolidin-4-one]
- fold reduction in antiviral potency (anti-HIV-1) (HIV-1(IIIB) [1]): 13 fold

Compound: Cc1cc(C)nc(N2C(=O)CSC2C23CC4CC(CC(C4)C2)C3)c1 (single isomer, unassigned) [levo isomer]
- fold less active than the (+)-isomer (anti-HIV-1 activity) (HIV-1(IIIB) [2]): more than 60 fold

Compound: 2-Adamantan-1-ylmethyl-3-(2-dimethylaminoethyl)-thiazolidin-4-one [Compound 20]
- CC50 [3]: 43 ± 20.1 µM

Compound: Cc1cc(C)nc(N2C(=O)CSC2C23CC4CC(CC(C4)C2)C3)c1 (stereo not shown) [Compound 7, 2-adamantan-1-yl-3-(4,6-dimethylpyridin-2-yl)-thiazolidin-4-one]
- EC50 (HIV-1(IIIB) [2]): 0.35 ± 0.175 µM
- EC50 (HIV-2(ROD)): > 12 µM
- CC50 [4]: 42 ± 8.1 µM

Second part, led by results:

- IC50 (recombinant HIV-2 RT): > 600 µM
Compound: O=C1CSC(c2c(Cl)cccc2Cl)N1CCC12CC3CC(CC(C3)C1)C2 (stereo not shown) [Compound 25, 3-(2-Adamantan-1-ylethyl)-2-(2,6-dichlorophenyl)-thiazolidin-4-one]

- IC50 (recombinant HIV-2 RT): > 600 µM
Compound: O=C1CSC(c2c(F)cccc2F)N1CC12CC3CC(CC(C3)C1)C2 (stereo not shown) [Compound 28, 3-Adamantan-1-ylmethyl-2-(2,6-difluorophenyl)-thiazolidin-4-one]

- IC50 (recombinant HIV-2 RT): ≥ 600 µM
Compound: O=C1CSC(c2c(Cl)cccc2Cl)N1CC12CC3CC(CC(C3)C1)C2 (stereo not shown) [Compound 24, 3-Adamantan-1-ylmethyl-2-(2,6-dichlorophenyl)-thiazolidin-4-one]

- IC50 (recombinant HIV-2 RT): ≥ 600 µM
Compound: O=C1CSC(c2c(F)cccc2F)N1CCC12CC3CC(CC(C3)C1)C2 (stereo not shown) [Compound 29, 3-(2-Adamantan-1-ylethyl)-2-(2,6-difluorophenyl)-thiazolidin-4-one]

- IC50 (recombinant HIV-2 RT): > 600 µM
Compound: Cc1cc(C)nc(N2C(=O)CS[C@@H]2C23CC4CC(CC(C4)C2)C3)c1 (single isomer, unassigned; (+)) [7 (R enantiomer), (+)-2-adamantan-1-yl-3-(4,6-dimethyl-pyridin-2-yl)-thiazolidin-4-one, reference compound]
- EC50 (HIV-1(IIIB) [2]): 0.178 µM
